In ChEMBL document CHEMBL4732139, “Novel N-Methylated Cyclodepsipeptide Prodrugs for Targeted Cancer Therapy” (J Med Chem, 2021):
Activity calls are given as the source filed them. No cut-off for these calls is given here. Where a SMILES comes first, the peptide text is derived from it. Bridges are numbered along the chain shown (N, C = ends). [ ]: non-standard residue; d: D form. The star is where a group is joined. NMe2Val = CC(C)[C@@H](C(=O)*)N(C)C; NMeI = CC[C@H](C)[C@H](NC)C(=O)O; NMeT = CN[C@H](C(=O)O)[C@@H](C)O; NMeL = CN[C@@H](CC(C)C)C(=O)O; dHiv = CC(C)[C@@H](O)C(=O)O; NMeA = CN[C@@H](C)C(=O)O; dNMeA = CN[C@H](C)C(=O)O

Assays:
[1] = Toxicity in Balb/c mouse assessed as induction of weight loss at 5 mg/kg, iv dosed every 2 days for total 10 times and measured on day 21; format: organism-based; conditions: in vivo, 504 h, time 21 day
Summary of the method: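 Six-week male Balb/c nude mice, n = 3 per group, given various doses by i.v. injection every 2 days. Body weight monitored.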

[2] = system: BT-549; assay: Cytotoxicity in human BT-549 cells assessed as reduction in cell viability incubated for 48 hrs in absence of GSH-OEt by CCK8 assay; format: functional, cell-based; conditions: BT-549, 48 h
Summary of the method: (§1)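 Cells grown in high-glucose DMEM with 10% FBS and penicillin/streptomycin at 37 °C, 5% CO₂. 3000−4000 cells/well seeded and preincubated overnight. Treated with a concentration gradient in quadruplicate for 48 h. Medium then replaced with 10% CCK-8 in fresh medium for 1 h at 37 °C, A450 read. IC50 from log(inhibitor)-response fit, mean SD of three independent experiments.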

[3] = system: A549; assay: Cytotoxicity in human A549 cells assessed as reduction in cell viability incubated for 48 hrs in presence of GSH-OEt by CCK8 assay; format: functional, cell-based; conditions: A549, 48 h
Summary of the method: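 A549 cells preincubated 2 h with 1 mM GSH-OEt, then exposed to compound for 48 h. Viability by CCK-8. Remaining steps: overnight-seeded cells (3000−4000/well), quadruplicate wells, 10% CCK-8 for 1 h at 37 °C, A450. IC50 by log(inhibitor)-response fit, mean of triplicate.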

[4] = system: A549; assay: Antitumor activity against human A549 cells xenografted in Balb/c mouse assessed as reduction in tumor mass at 5 mg/kg, iv dosed every 2 days for total 10 times and measured on day 21 relative to untreated control; format: functional; conditions: time 21 day
Summary of the method: (§2)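 Six-week male Balb/c nude mice; 1 × 10⁷ A549 cells washed in cold PBS, suspended in serum-free high-glucose DMEM, injected s.c. in right flank. At ~50 mm³ (L × W × 1/2 W), randomized into two groups, n = 7 each. 5 mg/kg in 10% DMSO/PBS (1 mg/mL) given i.v. via tail vein every 2 days ×10. Vehicle control 10% DMSO/PBS. Tumor size and body weight measured before each injection. Tumors excised and weighed at end.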

[5] = Drug metabolism in PBS at 37 degC assessed as metabolite-1a formation at 50 uM in presence of DTT after 30 to 90 mins by RP-HPLC analysis; conditions: time 30-90 min
Summary of the method: (§3)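 50 μM conjugate (from 2 mM DMSO stock) in 10% DMSO/PBS with 150 μM DTT (final) at 37 °C. Aliquots taken at 30, 60 and 90 min for RP-HPLC: C18, 10−100% CH₃CN over 20 min in 0.1% TFA water, 0.5 mL/min, detection at 220 and 254 nm. Three repeats.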

[6] = Toxicity in Balb/c mouse xenografted with human A549 cells assessed as induction of weight loss at 5 mg/kg, iv dosed every 2 days for total 10 times and measured on day 21; format: organism-based; conditions: in vivo, 504 h, time 21 day; summary of the method: as §2
[7] = system: A549; assay: Cytotoxicity in human A549 cells assessed as reduction in cell viability incubated for 48 hrs in absence of GSH-OEt by CCK8 assay; format: functional, cell-based; conditions: A549, 48 h; summary of the method: as §1
[8] = system: A549; assay: Antitumor activity against human A549 cells xenografted in Balb/c mouse assessed as reduction in tumor size at 5 mg/kg, iv dosed every 2 days for total 10 times and measured on day 21; format: functional, organism-based; conditions: time 21.0 day; summary of the method: as §2
[9] = Toxicity in Balb/c mouse xenografted with human A549 cells assessed as induction of side effect at 5 mg/kg, iv dosed every 2 days for total 10 times and measured on day 21; format: organism-based; conditions: in vivo; summary of the method: as §2
[10] = Drug metabolism in PBS at 37 degC assessed as parent compound disappearance at 50 uM in presence of DTT after 90 mins by RP-HPLC analysis; summary of the method: as §3
[11] = Drug metabolism in PBS at 37 degC assessed as metabolite-1a formation at 50 uM in presence of DTT after 30 mins by RP-HPLC analysis; summary of the method: as §3
[12] = system: A549; assay: Cytotoxicity in human A549 cells assessed as reduction in cell viability incubated for 72 hrs by CCK8 assay; format: functional, cell-based
Summary of the method: (§4)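 CCK-8 viability assay with a 72 h treatment. Cells seeded at 3000−4000/well and preincubated overnight. Concentration gradient applied in quadruplicate. Then 10% CCK-8 for 1 h at 37 °C and A450 read. IC50 by log(inhibitor)-response fitting.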

[13] = system: A549; assay: Antitumor activity against human A549 cells xenografted in Balb/c mouse assessed as reduction in tumor growth at 5 mg/kg, iv dosed every 2 days for total 10 times and measured on day 21; format: functional, organism-based; conditions: time 21.0 day; summary of the method: as §2
[14] = system: BT-549; assay: Cytotoxicity in human BT-549 cells assessed as reduction in cell viability incubated for 72 hrs by CCK8 assay; format: functional, cell-based; summary of the method: as §4
[15] = Stability in PBS at 37 degC assessed as parent intact compound remaining level at 50 uM after 24 hrs by RP-HPLC analysis; format: physicochemical; conditions: read-out: Stabilty
Summary of the method: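 50 μM compound in 10% DMSO/PBS without DTT or cathepsin B at 37 °C. Sampled at 0, 4, 8, 12 and 24 h and analyzed by RP-HPLC (C18, 10−100% CH₃CN/0.1% TFA over 20 min). Three repeats.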

[16] = system: A549; assay: Cytotoxicity in human A549 cells assessed as reduction in cell viability incubated for 48 hrs by CCK8 assay; format: functional, cell-based; summary of the method: as §1
[17] = system: BT-549; assay: Cytotoxicity in human BT-549 cells assessed as reduction in cell viability incubated for 48 hrs by CCK8 assay; format: functional, cell-based; summary of the method: as §1
[18] = Toxicity in Balb/c mouse assessed as induction of weight loss at 1 mg/kg, iv dosed every 2 days and measured on day 3; format: organism-based; conditions: in vivo, 72 h, time 3 day
Summary of the method: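 In vivo tolerability in six-week-old male Balb/c nude mice (n = 3 per group). Compounds were given intravenously every 2 days at various dosages, and body weight was followed over time.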

remaining at 24 h, 50 µM [15] [%] | Structure (SMILES) | Activity [1] | IC50 [2] [nM] | IC50 [3] [nM] | fold change (FC) [4] | Drug metabolism [5] | Activity [6] | IC50 [7] [nM] | Activity [8] | Activity [9] | Drug metabolism [10] [%] | Drug metabolism [11] | Activity [12] | Activity [13] | Activity [14] | IC50 ([16]; a549) | IC50 ([17]; bt-549) | Activity [18] | IC50 ([16]; Homo sapiens, A549, 48 h, read-out: IC50) [nM] | IC50 ([17]; Homo sapiens, BT-549, 48 h, read-out: IC50) [nM]
> 90 | CC[C@H](C)[C@H]1C(=O)N[C@@H](C)C(=O)N(C)[C@@H](CC(C)C)C(=O)N[C@@H](Cc2ccc(OC)cc2)C(=O)N(C)[C@H](C)C(=O)O[C@H](C)[C@H](N(C)C(=O)[C@H](CC(C)C)N(C)C(=O)[C@H](C)N(C)C(=O)[C@H](OC(=O)[C@H](C(C)C)[N+](C)(C)Cc2ccc(NC(=O)OCCSSCCn3cc(CCC(=O)NCCCC[C@@H]4NC(=O)[C@@H](Cc5ccc(O)cc5)NC(=O)[C@H](CC(=O)O)NC(=O)CNC(=O)[C@H](CCCNC(=N)N)NC4=O)nn3)cc2)C(C)C)C(=O)N(C)[C@@H](C)C(=O)N1C.O=C([O-])C(F)(F)F | Non-Toxic | 311 | 20.6 | 4 | Metabolite detected | Non-Toxic | 262 | Active | Non-Toxic | 100 | Metabolite detected | Active | Active | Active |  |  |  |  | 
 | C#CCCC(=O)NCCCC[C@@H]1NC(=O)[C@@H](Cc2ccc(O)cc2)NC(=O)[C@H](CC(=O)O)NC(=O)CNC(=O)[C@H](CCCNC(=N)N)NC1=O |  |  |  |  |  |  |  |  |  |  |  | inactive |  | inactive | Not Active | Not Active |  |  | 
 | CC[C@H](C)[C@H]1C(=O)N[C@@H](C)C(=O)N(C)[C@@H](CC(C)C)C(=O)N[C@@H](Cc2ccc(OC)cc2)C(=O)N(C)[C@H](C)C(=O)O[C@H](C)[C@H](N(C)C(=O)[C@H](CC(C)C)N(C)C(=O)[C@H](C)N(C)C(=O)[C@H](OC(=O)[C@H](C(C)C)N(C)C)C(C)C)C(=O)N(C)[C@@H](C)C(=O)N1C (NMe2Val-[dHiv][NMeA][NMeL][NMeT][NMeA][NMeI]A[NMeL]Y(Me)[dNMeA]; ester 4-C) |  |  |  |  |  |  |  |  |  |  |  | Active |  | Active |  |  | Toxic | 19.1 | 18
